Screening data deposited in PubChem BioAssay by Broad Institute.
A selection: hits, their analogues and other compounds. The true share with any hit is near 2.7%.
HIV Env fusion: blocks HIV Env-driven cell-cell fusion; inhibition, % at 12.3 µM; hit rate 1.1% among 360,000; HeLa-JRFL Env/CEM21 cell fusion, luciferase;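 active means mean replicate inhibition score of at least 50 and every replicate individually at or above 50; inconclusive means only one of the two criteria met; inactive means mean below 50 and not all replicates reaching 50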
FGF22 binding: binders of recombinant human FGF22 by thermal shift. SYPRO orange fluorescence; percent of sucrose octasulfate shift, DMSO zero. activity (Tm shift, normalised), % at 9.99 µM. hit rate 1.5% among 340,000;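 active means mean Tm shift, scaled 0 neutral to 100 positive control, at about 1.3% or above, every replicate too, limit read from the data; inconclusive means no clear call, values can overlap the other calls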
F508del corr: correctors of CFTR F508del function in bronchial epithelial cells. hit rate 0.36% among 350,000. activity (quench increase), % at 7.58 µM. CFBE cells, YFP halide quenching; stimulated with forskolin plus potentiator P3; % fluorescence drop versus neutral controls;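 active means mean added fluorescence quench of at least 8% versus neutral control, with both replicates also reaching 8%; inconclusive means only one of the mean or replicate conditions met; inactive means mean below 8% and not both replicates reaching 8%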;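 further: cells transiently co-express mutant CFTR-F508del with the halide-sensitive YFP; corrector assay measuring rescue of mutant channel to the surface after 24 h compound exposure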
S100A4 MyoIIA: inhibitors of human S100A4 binding to myosin IIA peptide; P26447; S100A4/TAMRA-MyoIIA peptide fluorescence polarization; inhibition, % at 10.7 µM; hit rate 0.14% among 360,000;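 active means mean inhibition of at least 70% across replicates, with every replicate also reaching that level; inconclusive means mean inhibition reaches 70% but some replicates fall short; inactive means mean inhibition below 70%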
Target sequence (P26447 whole entry, looked up): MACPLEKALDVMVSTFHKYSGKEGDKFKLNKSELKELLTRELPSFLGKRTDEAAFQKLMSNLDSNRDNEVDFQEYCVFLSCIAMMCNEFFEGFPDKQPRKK
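incubation = readout 5 min after mixing, signal stable up to 60 min | system = S100A4 monomer protein | buffer or medium = HEPES pH 7.2 with CaCl2, KCl, NaCl, DTT, Triton | benchmarks = neutral control DMSO, positive control TFP | also added = fluorescent myosin IIA peptide, 5 nM | compound dosing = one concentration per compound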
E-selectin induc: E-selectin induction on HUVECs | P16581 | activation, % at 7.58 µM | HUVEC E-selectin immunofluorescence imaging; normalized: neutral wells 0, TNF-alpha wells 100 | hit rate 0.37% among 260,000;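 active means mean E-selectin-positive cell signal at least 10% of the positive control, reached in at least 60% of replicates, without over 20% cell loss; inconclusive means no rule given, readout overlaps actives, possibly toxicity-flagged; inactive means the rest, including those meeting only one limit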
Target sequence (P16581 whole entry, looked up): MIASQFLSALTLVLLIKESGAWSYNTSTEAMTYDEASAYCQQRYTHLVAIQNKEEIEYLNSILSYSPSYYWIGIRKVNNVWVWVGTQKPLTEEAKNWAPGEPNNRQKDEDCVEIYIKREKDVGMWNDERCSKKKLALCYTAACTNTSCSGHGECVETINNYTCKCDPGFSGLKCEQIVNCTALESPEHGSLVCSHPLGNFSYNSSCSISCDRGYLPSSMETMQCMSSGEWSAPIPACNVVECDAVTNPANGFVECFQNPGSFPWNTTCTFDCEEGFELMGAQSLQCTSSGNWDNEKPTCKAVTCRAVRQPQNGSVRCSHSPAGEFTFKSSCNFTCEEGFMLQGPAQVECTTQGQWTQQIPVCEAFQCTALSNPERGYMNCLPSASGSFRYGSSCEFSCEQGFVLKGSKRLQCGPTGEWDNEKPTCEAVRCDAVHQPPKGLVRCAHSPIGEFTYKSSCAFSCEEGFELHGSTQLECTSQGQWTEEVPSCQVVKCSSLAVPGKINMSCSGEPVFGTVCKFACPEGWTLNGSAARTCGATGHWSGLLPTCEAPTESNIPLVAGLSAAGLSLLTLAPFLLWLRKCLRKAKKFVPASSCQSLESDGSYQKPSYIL
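material = human umbilical vein endothelial cells (HUVEC), E-selectin induction | quantity = 3,000 cells/well | medium = EGM-2 growth medium on 0.1% gelatin-coated wells | technique = immunofluorescence imaging | read-out basis = % PE-positive cells | control set = TNF-alpha positive control, DMSO neutral control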
Hits are given with their value; 0 = inactive; ? = inconclusive; - = no result given; [ ] = another dose, or the depositor's remark.

SMILES | HIV Env fusion | FGF22 binding | F508del corr | S100A4 MyoIIA | E-selectin induc
C[C@@H]1CCCCO[C@H](CN(C)C(=O)c2ccccc2)[C@H](C)CN([C@@H](C)CO)C(=O)c2cc(NC(=O)Nc3ccc(F)cc3)ccc2O1 | 0 | 1.3 | 0 | 0 | 0
Cc1ccc(N2CCN(C(=S)Nc3ccccc3)CC2)cc1 | 0 | 43 | 0 | 0 | -
O=C(N/N=C/c1ccc(O)cc1)c1[nH]c2ccc(Br)cc2c1-c1ccccc1 | 0 | 0 | 10.0 | 0 | 0
Cc1ccc(-c2cc3ccccc3nc2N2CCOCC2)cc1 | 0 | 0 | 0 | 0 | -
C=CCN1C(=O)N(CC=C)c2cccc3cccc1c23 | 0 | 0 | 0 | 0 | -
NNC(=S)NCc1cccnc1 | 0 | - | - | - | -
CCOC(=O)C1CCN(c2cc(C)nc3ccc(OC)cc23)CC1 | 0 | 0 | 0 | 0 | 0
CCC(=O)N1CCC2(CC1)CN(Cc1cccc(Cl)c1)[C@H](CO)c1c2c2ccc(OC)cc2n1C | - | 0 | 0 | 0 | 0
CSc1nc2nc3c(cc2c(=O)n1-c1ccc(C)cc1)COC(C)(C)C3 | 0 | 0 | 0 | 0 | 0
CC(C)(C)[S@](=O)N1Cc2cc(C(=O)N[C@H]3CCN(Cc4ccccc4)C3)nc(-c3cccc(-c4ccncc4)c3)c2[C@@H]1CCO | - | 0 | 0 | 0 | 62
CCOc1ccc(C(=O)NNC(=O)c2cc(C)oc2C)cc1 | 0 | 0 | 0 | 0 | 0
COC(=O)CSc1nnc(CNC(=O)c2ccccc2F)n1-c1ccc(F)cc1 | 0 | 0 | 0 | 0 | 0
CC(NC(=O)c1ccccc1NC(=O)CN1CCc2ccccc2C1)c1ccccc1 (stereo not given) | 69 | 0 | 0 | 0 | -
C[C@H](CO)N1C[C@H](C)[C@H](CN(C)Cc2ccccc2)Oc2ccc(NC(=O)Nc3ccc4c(c3)OCO4)cc2CC1=O | 0 | - | 0 | - | 0
C=CCn1c(SC(C)C(=O)NCc2ccc3c(c2)OCO3)nc2scc(-c3ccccc3)c2c1=O (stereo not given) | 119 | - | - | - | -
CC=Cc1ccc2n(c1=O)C[C@@H]1N[C@H]2[C@H](C(=O)NC2CCCCC2)[C@H]1CO (mixture of isomers) | - | 0 | - | 81 | 0
Cc1ccccc1OCC(=O)Nc1ccccc1-c1ccccc1NC(=O)COc1ccccc1C | 64.0 | - | - | - | 0
COc1cccc(CN2CCCC(CNC(=O)c3ccc(F)cc3)C2)c1OC (stereo not given) | 0 | 43 | 0 | 0 | 0
CO[C@@H]1CN(C)C(=O)c2cc(NC(=O)Nc3c(C)noc3C)ccc2OC[C@@H](C)N(CCC(F)(F)F)C[C@@H]1C | 0 | 0 | 0 | 0 | 0
CC(C)=CC(=O)Nc1ccc(OCc2ccccc2)cc1 | 0 | 74 | 0 | 0 | -
Cc1ccc(N=Nc2c(N)nn(-c3ccccc3)c2N)cc1 | 0 | 0 | - | 0 | -
C[C@@H]1CN([C@H](C)CO)C(=O)Cc2cc(NC(=O)Nc3ccc(C(F)(F)F)cc3)ccc2O[C@@H]1CN(C)Cc1ccc(C(F)(F)F)cc1 | 0 | 0 | 0 | 0 | 0
O=C1CNC(=O)/C(=C/c2cccs2)N1 | 0 | 43 | 0 | 0 | -
O=C(O)C[C@@H]1CC[C@@H](NC(=O)c2ccccc2F)[C@@H](CO)O1 | 0 | 0 | 0 | 0 | 0
CCC(C)NC(=O)C(=O)NC1CCCC1 (stereo not given) | 0 | 44 | 0 | 0 | -
SMILES | HIV Env fusion | FGF22 binding | F508del corr | S100A4 MyoIIA | E-selectin induc
C[C@@H]1CN([C@H](C)CO)S(=O)(=O)c2ccc(-c3ccccc3F)cc2O[C@H]1CN(C)Cc1ccncc1 | 0 | 0 | 0 | 0 | 0
CSC1=C(C#N)C(c2ccccc2C)C(C#N)=C(N)N1 (stereo not given) | 62 | - | - | - | -
CN(C[C@H](Cc1ccccc1)N(C[C@H](Cc1ccccc1)N(CCC(C)(C)C)N=O)N=O)N=O | 61.9 | - | 8.8 | - | 0
C[C@@H]1CN([C@@H](C)CO)C(=O)c2cccc(NS(=O)(=O)c3cn(C)cn3)c2O[C@H]1CN(C)Cc1ccc(C(=O)O)cc1 | 0 | 0 | 0 | 0 | 0
O=C(Nc1ccccc1)c1ccc(CN2CCc3ccccc3C2)cc1 | 61 | 0 | 0 | 0 | -
Cc1noc(C)c1S(=O)(=O)N(C)C[C@@H]1Oc2ccc(NC(=O)Nc3cccc4ccccc34)cc2CC(=O)N([C@@H](C)CO)C[C@@H]1C | 59.3[16.7 µM] | 0 | 0 | 0 | 0
CN(c1nc2nonc2nc1NC1CC1)C1CCOC1 (stereo not given) | 0 | 43 | 0 | 0 | 0
O=C(c1cccc(S(=O)(=O)N2CCCCCC2)c1)N1CCN(c2ccccc2F)CC1 | 0 | 0 | 0 | 0 | 0
Cc1cc(C(=O)CSc2nncs2)c(C)n1Cc1ccco1 | 0 | 0 | 0 | 0 | 0
CN(c1ccccc1)S(=O)(=O)c1ccc(Cl)c(C(=O)Nc2ccc(-c3nc4ccccc4[nH]3)cc2)c1 | 0 | - | - | - | 0
CC(C)(C)n1nnnc1C(c1cc2ccccc2o1)N(Cc1ccccc1)Cc1ccccc1 (stereo not given) | 0 | 0 | 0 | 0 | 0
CN(C)C(=O)c1ccc(-c2ccc3c(c2)[C@@H]2[C@@H](CCN2C(=O)c2ccc4c(c2)OCO4)[C@H](CO)N3)cc1 | - | - | 0 | - | 0
OC(Cc1ccncc1)c1ccccc1Cl (stereo not given) | - | 43 | 0 | 0 | 0
O=C(NCc1cccnc1)Nc1ccc(Cl)cc1Cl | 57 | 0 | 0 | 0 | 0
CC(=O)Nc1cccc(NC(=O)CN2c3cccc4cccc(c34)S2(=O)=O)c1 | 0 | 0 | 24.4 | 0 | 0
CC(C(=O)NC(C)(C)C)n1c(C(c2ccccc2)c2ccccc2)nc2ccccc21 (stereo not given) | 87.0 | 0 | 0 | 0 | 0
CCC(=O)N1CC2(C1)[C@@H](c1ccccc1)[C@H](CO)N2C(=O)NC(C)C | - | - | 0 | 0 | 0
O=C(O)CSCC(=O)Nc1ccc(C2CCCCC2)cc1 | 98 | - | - | - | -
COc1cc(C)c(/C=C(\C#N)C(=O)Nc2cccc(C)c2)cc1C(C)C | - | 43.7 | 0 | 0 | -
CN1C(=O)c2cc(NC(=O)C3CCOCC3)ccc2OC[C@H]2O[C@H](CC(=O)O)CC[C@@H]21 | 0 | 0 | 0 | 0 | 0
C[C@H](CO)N1C[C@H](C)[C@@H](CN(C)S(C)(=O)=O)Oc2ncc(C3=CCCC3)cc2C1=O | 0 | 0 | 0 | 0 | 0
N=C1/C(=C/c2cccn2CCOc2ccccc2)C(=O)N=C2SC=C(c3ccccc3)N12 | 0 | 0 | 13 | 0 | 0
COCCCNc1nc2c(c(=O)n(Cc3ccc(Cl)cc3)c(=O)n2C)n1C | 0 | 0 | 0 | 0 | -
Cc1ccn2c(NC3CCCCC3)c(-c3cccc(-c4cccc(Cl)c4)c3)nc2c1 | 70 | 0 | 0 | 0 | -
CN(C)CCN1CCN(C2CN(Cc3cn(Cc4ccccc4C(F)(F)F)nn3)S(=O)(=O)C2)CC1 (stereo not given) | 0 | 15 | 0 | 0 | 0
